Article PMC6120730 (ACS Omega, 2018)
Converted amounts (≈) assume the structure as drawn. Read-outs that look alike come from different tables or passages of the source.

Experiments:
[1] = previously reported; cited from earlier work
[2] = human liver microsomes; previously reported; cited from earlier work
[3] = mouse liver microsomes, previously reported, cited from earlier work; for predicted Eh (M): predicted hepatic extraction ratio
[4] = mouse, oral, 10 mg/kg, plasma concentrations; cited from earlier work
[5] = pH 7.4; previously reported; cited from earlier work
[6] = In vitro metabolism in human liver microsomes; type: in vitro ADME; details: for microsomal CLint: human, liver microsomes; for predicted Eh (H): predicted hepatic extraction ratio, human liver microsomes
How it was run: (§1)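 Liver microsomes at 0.4 or 0.5 mg/mL protein were incubated at 37 °C with 0.5 or 1 μM test compound. Remaining compound in the supernatant was quantified by LC–MS at time points over 0–60 min. In vitro CLint and predicted hepatic extraction ratio were calculated from the depletion data.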

[7] = In vitro metabolism in mouse liver microsomes; type: in vitro ADME; details: for predicted Eh (M): predicted hepatic extraction ratio, mouse liver microsomes
How it was run: as §1

[8] = system: P. falciparum 3D7 parasites; experiment: P. falciparum 3D7 growth assay; type: cell-based; details: Pf3D7 EC50 relative to 1
[9] = Kinetic aqueous solubility by nephelometry, pH 6.5; type: physicochemical; details: phosphate buffer, pH 6.5, aqueous buffer, kinetic from dmso stock
How it was run: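 Test compound in DMSO was spiked into pH 6.5 phosphate buffer (final DMSO 1 v/v %) and incubated 30 min at room temperature. A solubility range was assigned by nephelometry.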

[10] = Mouse pharmacokinetics after oral administration; type: in vivo
How it was run: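 Both arms used a single oral gavage dose. Plasma arm: male Swiss outbred mice, 20 mg/kg as a suspension in 0.5% CMC, 0.5% benzyl alcohol and 0.4% Tween 80. Plasma was sampled over 24 h and measured by LC–MS. Blood arm: 10 mg/kg in 0.1% methylcellulose. Serial blood was taken 0.5–24 h, lysed with water and analysed by LC–MS/MS. Parameters came from noncompartmental analysis.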

[11] = system: P. falciparum Pf3D7^0087/N9; experiment: SCID mouse model of P. falciparum infection; type: in vivo
How it was run: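 NOD-scid IL2Rγnull mice (23–36 g) engrafted with human erythrocytes were infected iv with 20 × 10^6 Pf3D7^0087/N9 parasites. Test compound in 1% methylcellulose was given by oral gavage once daily for 4 days from day 3 (10–60 mg/kg), with actual doses verified by measuring the formulations. Parasitemia was measured by FACS and blood drug by LC–MS–MS. ED90 was set on day 7.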

[12] = male, Swiss outbred, plasma, 20 mg/kg

Row | Compound | microsomal CLint [6] [µL/min/mg] | microsomal CLint ([7]; mouse, liver microsomes) [µL/min/mg] | solubility kinetic at 30 min [9] [µg/mL] | predicted Eh (H) [6] | predicted Eh (M) [7] | other results
1 | Cc1cc(Nc2ccc(S(F)(F)(F)(F)F)cc2)n2nc(C(C)(F)F)nc2n1 [Compound 1] |  |  |  |  |  | kinetic solubility pH 6.5 [1]: 12.5–25 μg/mL; CLint (H) [2]: 4.3 μL/min/mg protein; CLint (M) [3]: 2.8 μL/min/mg protein; predicted Eh (M) [3]: <0.2/<0.2; AUCinf [4]: 23 µM·h
2 | Cc1cc(Nc2ccc(C(F)(F)F)nc2)n2nc(C(C)(F)F)nc2n1 [Compound 2] |  |  |  |  |  | log DpH7.4 [5]: 2.5; kinetic solubility pH 6.5 [1]: >100 μg/mL; CLint (H) [2]: 2.2 μL/min/mg protein; CLint (M) [3]: < 7 μL/min/mg protein; predicted Eh (M) [3]: < 0.01
3 | Cc1nc(Nc2ccc(C)c(Cl)c2)c2c(C)noc2n1 [Compound 3] | 6.2 | 28 |  |  |  | CLint (M) ([7]; mouse, liver microsomes): rapidly metabolized
4 | Cc1nc(NC2CCc3ccc(Cl)cc3C2)c2c(C)noc2n1 (centres unmarked) [Compound 9, N-(7-Chloro-1,2,3,4-tetrahydronaphthalen-2-yl)-3,6-dimethylisoxazolo[5,4-d]pyrimidin-4-amine] | 36 | 183 | 1.6 to 3.1 (≈ 4.87 to 9.43 µM) | 0.59 | 0.89 | fold less potent than 1 on P. falciparum parasites [8]: 2–4 fold
5 | Cc1nc(NC2CCc3cc(Cl)ccc3C2)c2c(C)noc2n1 (centres unmarked) [Compound 10, N-(6-Chloro-1,2,3,4-tetrahydronaphthalen-2-yl)-3,6-dimethylisoxazolo[5,4-d]pyrimidin-4-amine] | 23 | 179 | 1.6 to 3.1 (≈ 4.87 to 9.43 µM) | 0.47 | 0.89 | 
6 | Cc1nc(NC2CCc3ccc(Br)cc3C2)c2c(C)noc2n1 (centres unmarked) [Compound 11, N-(7-Bromo-1,2,3,4-tetrahydronaphthalen-2-yl)-3,6-dimethylisoxazolo[5,4-d]pyrimidin-4-amine] | 32 | 233 | < 1.6 | 0.56 | 0.91 | fold less potent than 1 on P. falciparum parasites [8]: 2–4 fold
7 | Cc1nc(NC2CCc3cc(Br)ccc3C2)c2c(C)noc2n1 (centres unmarked) [Compound 12, N-(6-Bromo-1,2,3,4-tetrahydronaphthalen-2-yl)-3,6-dimethylisoxazolo[5,4-d]pyrimidin-4-amine] | 19 | 138 | < 1.6 | 0.42 | 0.86 | 
8 | Cc1nc(NC2Cc3cc(F)c(F)cc3C2)c2c(C)noc2n1 [Compound 13, N-(5,6-Difluoro-2,3-dihydro-1H-inden-2-yl)-3,6-dimethylisoxazolo[5,4-d]pyrimidin-4-amine] | 17 | 143 | 3.1 to 6.3 (≈ 9.8 to 19.9 µM) | 0.39 | 0.86 | AUC(0-inf) [10, 12]: 4.2 µM·h; Cmax [10, 12]: 2100 nM; Tmax [10, 12]: 60 min
9 | Cc1nc(Nc2ccc(S(F)(F)(F)(F)F)cc2)c2c(C)noc2n1 [Compound 14, 3,6-Dimethyl-N-(4-(pentafluoro-l6-sulfanyl)phenyl)isoxazolo[5,4-d]pyrimidin-4-amine] | 20 | 38 | 6.3 to 12.5 (≈ 17.2 to 34.1 µM) | 0.44 | 0.63 | fold less potent than 1 on P. falciparum parasites [8]: 2–4 fold; AUC(0-inf) ([10]; whole blood, 10 mg/kg): 3.8 µM·h; Cmax ([10]; whole blood, 10 mg/kg): 1300 nM; Tmax ([10]; whole blood, 10 mg/kg): 45 min; ED90 (90% reduction in parasitemia) ([11]; SCID mice, oral QD for 4 days, data collected 24 h after the last dose): ~63 mg/kg; ED90 fold higher than that for 1 ([11]; same SCID model, once daily (QD) dosing, comparison with 1 from ref 26): ≥ 8 fold
10 | Cc1nc(Nc2ccc(C(F)(F)F)cc2)c2c(C)noc2n1 [Compound 15, 3,6-Dimethyl-N-(4-(trifluoromethyl)phenyl)isoxazolo[5,4-d]pyrimidin-4-amine] | 24 | 28 | 6.3 to 12.5 (≈ 20.4 to 40.5 µM) | 0.48 | 0.55 | 
11 | Cc1nc(Nc2ccc(C(F)(F)F)nc2)c2c(C)noc2n1 [Compound 16, 3,6-Dimethyl-N-(6-(trifluoromethyl)pyridin-3-yl)isoxazolo[5,4-d]pyrimidin-4-amine] | 8 | 13 | 25 to 50 (≈ 80.8 to 162 µM) | 0.25 | 0.36 | 
12 | Cc1nc(NC2Cc3cc(F)c(F)cc3C2)c2c(C(F)(F)F)noc2n1 [Compound 30, N-(5,6-Difluoro-2,3-dihydro-1H-inden-2-yl)-6-methyl-3-(Trifluoromethyl)isoxazolo[5,4-d]pyrimidin-4-amine] | 26 | 328 | 1.6 to 3.1 (≈ 4.32 to 8.37 µM) | 0.5 | 0.93 | 
13 | Cc1nc(Nc2ccc(C(F)(F)F)cc2)c2c(C(F)(F)F)noc2n1 [Compound 31, 6-Methyl-3-(trifluoromethyl)-N-(4-(trifluoromethyl)phenyl)isoxazolo[5,4-d]pyrimidin-4-amine] | 13 | 76 | 1.6 to 3.1 (≈ 4.42 to 8.56 µM) | 0.33 | 0.77 | 
14 | Cc1nc(Nc2ccc(S(F)(F)(F)(F)F)cc2)c2c(C(F)(F)F)noc2n1 [Compound 32, 6-Methyl-N-(4-(pentafluoro-l6-sulfanyl)phenyl)-3-(trifluoromethyl)isoxazolo[5,4-d]pyrimidin-4-amine] | 13 | 73 | < 1.6 | 0.34 | 0.76 | 
15 | Cc1noc2nc(C(F)(F)F)nc(Nc3ccc(C(F)(F)F)cc3)c12 [Compound 35, 3-Methyl-6-(trifluoromethyl)-N-(4-(trifluoromethyl)phenyl)isoxazolo[5,4-d]pyrimidin-4-amine] | 18 | 36 | 1.6 to 3.1 (≈ 4.42 to 8.56 µM) | 0.41 | 0.61 | 
16 | Cc1noc2nc(C(F)(F)F)nc(Nc3ccc(S(F)(F)(F)(F)F)cc3)c12 [Compound 36, 3-Methyl-N-(4-(pentafluoro-l6-sulfanyl)phenyl)-6-(trifluoromethyl)isoxazolo[5,4-d]pyrimidin-4-amine] | 10 | 26 | 1.6 to 3.1 (≈ 3.81 to 7.38 µM) | 0.28 | 0.53 | 
